ChEMBL document CHEMBL1151949, “Alkaloids from the roots of Stemona aphylla” (2009)
Values after ≈ are worked out from the molar mass of the structure shown.

Experiments:
Type in all cases: functional
Candida albicans = experiment: Antimicrobial activity against Candida albicans ATCC 90028 after 24 hrs by broth dilution technique; conditions: ATCC 90028, 24 h
Summary of the method: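 Broth dilution in trypticase soy broth, series from 500 to 1.95 µg/mL. Incubation at 37 °C for 24 h. MIC taken as lowest concentration with no visible growth. Amphotericin B served as antifungal positive control.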

Plutella xylostella = experiment: Insecticidal activity against Plutella xylostella treated as topical application
Staphylococcus aureus = experiment: Antimicrobial activity against Staphylococcus aureus ATCC 25923 after 24 hrs by broth dilution technique
Summary of the method: (§1)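 Serial dilutions in trypticase soy broth spanning 500 to 1.95 µg/mL, tested by broth dilution; tubes incubated 37 °C for 24 h. MIC taken as lowest concentration tube with no visible organism growth. Gentamycin served as antibacterial positive control.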

Escherichia coli = experiment: Antimicrobial activity against Escherichia coli ATCC 25922 after 24 hrs by broth dilution technique; summary of the method: as §1
Pseudomonas aeruginosa = experiment: Antimicrobial activity against Pseudomonas aeruginosa ATCC 27853 after 24 hrs by broth dilution technique; summary of the method: as §1

C[C@@H]1[C@H](O)[C@@H](C)/C=C/C=C/C=C/C=C/C=C/C=C/C=C/[C@H](O[C@@H]2O[C@H](C)[C@@H](O)[C@H](N)[C@@H]2O)C[C@@H]2O[C@](O)(C[C@@H](O)C[C@@H](O)[C@H](O)CC[C@@H](O)C[C@@H](O)CC(=O)O[C@H]1C)C[C@H](O)[C@H]2C(=O)O [AMPHOTERICIN B]
MFC (Candida albicans): 0.7 µg/mL (≈ 0.758 µM)

CNC(=O)ON=C(C)SC [METHOMYL]
LC50 (Plutella xylostella): 1840 µg/mL (≈ 11300 µM)

C[C@@H]1C[C@H](C[C@@H](C)[C@H]2CCCCN3CCC[C@@H]23)OC1=O [STEMAPHYLLINE]
MBC (Staphylococcus aureus; ATCC 25923, 24 h): 250 µg/mL (≈ 895 µM)
MIC (Staphylococcus aureus; ATCC 25923, 24 h): 125 µg/mL (≈ 447 µM)
MFC (Candida albicans): 125 µg/mL (≈ 447 µM)
MIC (Candida albicans): 125 µg/mL (≈ 447 µM)
MBC (Escherichia coli; ATCC 25922, 24 h): 125 µg/mL (≈ 447 µM)
MIC (Escherichia coli; ATCC 25922, 24 h): 62.5 µg/mL (≈ 224 µM)
MBC (Pseudomonas aeruginosa; ATCC 27853, 24 h): 125 µg/mL (≈ 447 µM)
MIC (Pseudomonas aeruginosa; ATCC 27853, 24 h): 62.5 µg/mL (≈ 224 µM)
LC50 (Plutella xylostella): 1820 µg/mL (≈ 6530 µM)

GENTAMICIN
MBC (Staphylococcus aureus): 22.5 µg/mL
MIC (Staphylococcus aureus): 5.62 µg/mL
MBC (Escherichia coli): 5.62 µg/mL
MIC (Escherichia coli): 5.62 µg/mL
MBC (Pseudomonas aeruginosa): 1.46 µg/mL
MIC (Pseudomonas aeruginosa): 0.35 µg/mL
